≈ marks a conversion by molar mass, not a printed value. Calls of active or inactive are those of the source. No cut-off for these calls is given here. Residues, ends and D or L forms follow the SMILES beside them. *: point of attachment. Boc = CC(C)(C)OC(=O)*
Legend:
Escherichia coli = assay: Antibacterial activity against Escherichia coli ATCC 35218 after 16 to 20 hrs by alamar blue dye based CLSI method; assay type: functional
BT-549 = assay: Cytotoxicity against human BT549 cells assessed as reduction in cell viability after 48 hrs by neutral red uptake assay; assay type: cell-based; conditions: bt-549, 48 h
Outline: (§1)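 Cells seeded at 25 000 per well and grown 24 h to confluence, then exposed to peptides up to 10 μg/mL for 48 h; viability by modified neutral red uptake; doxorubicin positive control, DMSO negative control.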

LLC-PK1 = assay: Cytotoxicity against pig LLC-PK1 cells assessed as reduction in cell viability after 48 hrs by neutral red uptake assay; assay type: cell-based, Sus scrofa; conditions: llc-pk1, 48 h; outline: as §1
Candida = assay: Antifungal activity against Candida; assay type: functional
Cryptococcus neoformans [1] = assay: Antifungal activity against Cryptococcus neoformans ATCC 90113 after 70 to 74 hrs by alamar blue dye based CLSI method; assay type: functional
Vero = assay: Cytotoxicity against African green monkey Vero cells assessed as reduction in cell viability after 48 hrs by neutral red uptake assay; assay type: cell-based; conditions: chlorocebus sabaeus; outline: as §1
Cryptococcus neoformans [2] = assay: Fungicidal activity against Cryptococcus neoformans ATCC 350 at antifungal MIC after 4 hrs by time kill assay; assay type: functional
SK-OV-3 = assay: Cytotoxicity against human SKOV3 cells assessed as reduction in cell viability after 48 hrs by neutral red uptake assay; assay type: cell-based; conditions: sk-ov-3, 48 h; outline: as §1
Aspergillus = assay: Antifungal activity against Aspergillus; assay type: functional
SK-MEL = assay: Cytotoxicity against human SK-MEL cells assessed as reduction in cell viability after 48 hrs by neutral red uptake assay; assay type: cell-based; outline: as §1
Cryptococcus neoformans [3] = assay: Induction of membrane permeabilization in Cryptococcus neoformans ATCC 350 after 1 hr using FITC labeled compound by confocal microscopic analysis; assay type: functional
[4] = Selectivity index, ratio of cytotoxicity against pig LLC-PK1 cells to IC50 for methicillin-resistant Staphylococcus aureus ATCC 33591; assay type: toxicity, cell-based; conditions: read-out: Selectivity Index
Outline: (§2)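 Selectivity index is the ratio CTX/IC50. For CTX, cells were seeded at 25 000 per well and grown 24 h, then given peptide up to 10 μg/mL for 48 h, with neutral red uptake read-out. […] OD530 was read before and after 16−20 h at 35 °C.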

[5] = Selectivity index, ratio of cytotoxicity against human SKOV3 cells to IC50 for Staphylococcus aureus ATCC 29213; assay type: toxicity, cell-based; conditions: read-out: Selectivity Index
Outline: (§3)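 Selectivity index is the ratio CTX/IC50. For CTX, cells were seeded at 25 000 per well and grown 24 h, then exposed to peptide up to 10 μg/mL for 48 h, with viability by neutral red uptake. […] The inoculum was 5 × 10^5 CFU/mL, with OD530 read before and after incubation.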

[6] = Selectivity index, ratio of cytotoxicity against human BT549 cells to IC50 for Cryptococcus neoformans ATCC 90113; assay type: toxicity, cell-based; conditions: read-out: Selectivity Index
[7] = Selectivity index, ratio of cytotoxicity against human SK-MEL cells to IC50 for methicillin-resistant Staphylococcus aureus ATCC 33591; assay type: toxicity, cell-based; conditions: read-out: Selectivity Index; outline: as §2
[8] = Selectivity index, ratio of cytotoxicity against human SKOV3 cells to IC50 for Cryptococcus neoformans ATCC 90113; assay type: toxicity, cell-based; conditions: read-out: Selectivity Index
[9] = Selectivity index, ratio of cytotoxicity against pig LLC-PK1 cells to IC50 for Staphylococcus aureus ATCC 29213; assay type: toxicity, cell-based; conditions: read-out: Selectivity Index; outline: as §3
Staphylococcus aureus [10] = assay: Antibacterial activity against Staphylococcus aureus ATCC 29213 after […] hrs by alamar blue dye based CLSI method; assay type: functional
[11] = Selectivity index, ratio of cytotoxicity against African green monkey VERO cells to IC50 for Staphylococcus aureus ATCC 29213; assay type: toxicity, cell-based; conditions: read-out: Selectivity Index; outline: as §3
[12] = Selectivity index, ratio of cytotoxicity against pig LLC-PK1 cells to IC50 for Cryptococcus neoformans ATCC 90113; assay type: toxicity, cell-based; conditions: read-out: Selectivity Index
[13] = Selectivity index, ratio of cytotoxicity against human BT549 cells to IC50 for methicillin-resistant Staphylococcus aureus ATCC 33591; assay type: toxicity, cell-based; conditions: read-out: Selectivity Index; outline: as §2
[14] = Selectivity index, ratio of cytotoxicity against human SK-MEL cells to IC50 for Staphylococcus aureus ATCC 29213; assay type: toxicity, cell-based; conditions: read-out: Selectivity Index; outline: as §3
[15] = Selectivity index, ratio of cytotoxicity against human BT549 cells to IC50 for Staphylococcus aureus ATCC 29213; assay type: toxicity, cell-based; conditions: read-out: Selectivity Index; outline: as §3
[16] = Selectivity index, ratio of cytotoxicity against African green monkey VERO cells to IC50 for methicillin-resistant Staphylococcus aureus ATCC 33591; assay type: toxicity, cell-based; conditions: read-out: Selectivity Index; outline: as §2
[17] = Selectivity index, ratio of cytotoxicity against human SKOV3 cells to IC50 for methicillin-resistant Staphylococcus aureus ATCC 33591; assay type: toxicity, cell-based; conditions: read-out: Selectivity Index; outline: as §2
Staphylococcus aureus [18] = assay: Antibacterial activity against methicillin-resistant Staphylococcus aureus ATCC 33591 after 16 to 20 hrs by alamar blue dye based CLSI method; assay type: functional
[19] = Selectivity index, ratio of cytotoxicity against human SK-MEL cells to IC50 for Cryptococcus neoformans ATCC 90113; assay type: toxicity, cell-based; conditions: read-out: Selectivity Index
[20] = Selectivity index, ratio of cytotoxicity against African green monkey VERO cells to IC50 for Cryptococcus neoformans ATCC 90113; assay type: toxicity, cell-based; conditions: read-out: Selectivity Index
Cryptococcus neoformans [21] = assay: Fungicidal activity against Cryptococcus neoformans ATCC 350 at 0.89 ug/ml after 4 hrs by time kill assay; assay type: functional
Cryptococcus neoformans [22] = assay: Antifungal activity against Cryptococcus neoformans ATCC 350 after 70 to 74 hrs by alamar blue dye based CLSI method; assay type: functional

| SMILES | Activity (Escherichia coli) | Activity (BT-549) [µg/mL] | Activity (LLC-PK1) [µg/mL] | Activity (Candida) | IC50 (Cryptococcus neoformans [1]) [µg/mL] | Activity (Vero) [µg/mL] | Activity (SK-OV-3) [µg/mL] | Activity (Aspergillus) | Activity (SK-MEL) [µg/mL] | selectivity ratio [5] | selectivity ratio [6] | MFC (Cryptococcus neoformans [1]) [µg/mL] | MIC (Cryptococcus neoformans [1]) [µg/mL] | selectivity ratio [8] | selectivity ratio [9] | IC50 (Staphylococcus aureus [10]) [µg/mL] | MBC (Staphylococcus aureus [10]) [µg/mL] | MIC (Staphylococcus aureus [10]) [µg/mL] | selectivity ratio [11] | selectivity ratio [12] | further results |
| --- | --- | --- | --- | --- | --- | --- | --- | --- | --- | --- | --- | --- | --- | --- | --- | --- | --- | --- | --- | --- | --- |
| COC(=O)[C@H](Cc1c[nH]cn1)NC(=O)[C@H](Cc1c[nH]c2ccccc12)NC(=O)[C@H](Cc1c[nH]cn1)NC(=O)OC(C)(C)C (Boc-His-Trp-His-OMe) | inactive | > 10 | > 10 | inactive | > 20 | > 10 | > 10 | inactive | > 10 | – | – | – | – | – | – | – | – | – | – | – | Activity (Cryptococcus neoformans [2]): inactive |
| N[C@@H](Cc1c[nH]c(-c2ccccc2)n1)C(=O)N[C@@H](Cc1c[nH]c2ccccc12)C(=O)N[C@@H](Cc1c[nH]c(-c2ccccc2)n1)C(=O)NCc1ccccc1 | inactive | > 10 | > 10 | inactive | > 20 | > 10 | > 10 | inactive | > 10 | – | – | – | – | – | – | – | – | – | – | – | Activity (Cryptococcus neoformans [3]): inactive |
| CC(C)(C)c1ccc(-c2nc(C[C@H](NC(=O)[C@H](Cc3c[nH]c4ccccc34)NC(=O)[C@@H](N)Cc3c[nH]c(-c4ccc(C(C)(C)C)cc4)n3)C(=O)NCc3ccccc3)c[nH]2)cc1 | inactive | > 10 | > 10 | inactive | 2.6 (≈ 3.12 µM) | > 10 | > 10 | inactive | > 10 | > 2.68 | > 3.8 | 5 (≈ 6.01 µM) | 5 (≈ 6.01 µM) | > 3.8 | > 2.68 | 3.72 (≈ 4.47 µM) | 20 (≈ 24 µM) | 10 (≈ 12 µM) | > 2.68 | > 3.8 | selectivity ratio [4]: > 1.49; selectivity ratio [7]: > 1.49; selectivity ratio [13]: > 1.49; selectivity ratio [14]: > 2.68; selectivity ratio [15]: > 2.68; selectivity ratio [16]: > 1.49; selectivity ratio [17]: > 1.49; IC50 (Staphylococcus aureus [18]): 6.7 µg/mL (≈ 8.05 µM); MBC (Staphylococcus aureus [18]): > 20 µg/mL; MIC (Staphylococcus aureus [18]): > 20 µg/mL; selectivity ratio [19]: > 3.8; selectivity ratio [20]: > 3.8 |
| COC(=O)[C@H](Cc1c[nH]c(-c2ccc(C(C)(C)C)cc2)n1)NC(=O)[C@H](Cc1c[nH]c2ccccc12)NC(=O)[C@@H](N)Cc1c[nH]c(-c2ccc(C(C)(C)C)cc2)n1 | inactive | > 10 | > 10 | inactive | 0.83 (≈ 1.1 µM) | > 10 | > 10 | inactive | > 10 | > 2.3 | > 12 | 1.25 (≈ 1.65 µM) | 1.25 (≈ 1.65 µM) | > 12 | > 2.3 | 4.33 (≈ 5.72 µM) | > 20 | 10 (≈ 13.2 µM) | > 2.3 | > 12 | selectivity ratio [4]: > 1.49; selectivity ratio [7]: > 1.49; selectivity ratio [13]: > 1.49; selectivity ratio [14]: > 2.3; selectivity ratio [15]: > 2.3; selectivity ratio [16]: > 1.49; selectivity ratio [17]: > 1.49; IC50 (Staphylococcus aureus [18]): 6.71 µg/mL (≈ 8.86 µM); MBC (Staphylococcus aureus [18]): > 20 µg/mL; MIC (Staphylococcus aureus [18]): > 20 µg/mL; selectivity ratio [19]: > 12; selectivity ratio [20]: > 12 |
| CC(C)(C)OC(=O)N[C@@H](Cc1c[nH]c(-c2ccccc2)n1)C(=O)N[C@@H](Cc1c[nH]c2ccccc12)C(=O)N[C@@H](Cc1c[nH]c(-c2ccccc2)n1)C(=O)NCc1ccccc1 | inactive | > 10 | > 10 | inactive | 1.4 (≈ 1.71 µM) | > 10 | > 10 | inactive | > 10 | > 1.3 | > 7.1 | 2.5 (≈ 3.05 µM) | 2.5 (≈ 3.05 µM) | > 7.1 | > 1.3 | 7.6 (≈ 9.27 µM) | > 20 | > 20 | > 1.3 | > 7.1 | selectivity ratio [14]: > 1.3; selectivity ratio [15]: > 1.3; IC50 (Staphylococcus aureus [18]): 10.5 µg/mL (≈ 12.8 µM); MBC (Staphylococcus aureus [18]): > 20 µg/mL; MIC (Staphylococcus aureus [18]): > 20 µg/mL; selectivity ratio [19]: > 7.1; selectivity ratio [20]: > 7.1 |
| C[C@@H]1[C@H](O)[C@@H](C)/C=C/C=C/C=C/C=C/C=C/C=C/C=C/[C@H](O[C@@H]2O[C@H](C)[C@@H](O)[C@H](N)[C@@H]2O)C[C@@H]2O[C@](O)(C[C@@H](O)C[C@@H](O)[C@H](O)CC[C@@H](O)C[C@@H](O)CC(=O)O[C@H]1C)C[C@H](O)[C@H]2C(=O)O [AMPHOTERICIN B] | – | – | – | – | – | – | – | – | – | – | – | 1.25 (≈ 1.35 µM) | 1.25 (≈ 1.35 µM) | – | – | – | – | – | – | – | Activity (Cryptococcus neoformans [21]): Active; MIC (Cryptococcus neoformans [22]): 0.89 µg/mL (≈ 0.963 µM) |
| OC(Cn1cncn1)(Cn1cncn1)c1ccc(F)cc1F [FLUCONAZOLE] | – | – | – | – | – | – | – | – | – | – | – | – | – | – | – | – | – | – | – | – | MIC (Cryptococcus neoformans [22]): 9.57 µg/mL (≈ 31.2 µM) |
